The nature of test [1]: reducers of endogenous Her2 protein level, primary screen, SKBR3 breast tumor cells, AlphaScreen, ATP viability (AID 461;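 active = Her2 level under about 52% in both replicate screens, with viability over 70% of control, limit read from the data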;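 for Her2 level: lower value means less Her2 protein in the cells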;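 for viability: percent of carrier control wells set as 100% viability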). Conditions: 18-24 h, measured here: SKBR3 viability, ATP luminescence, at 10 µM. For orientation: Alpha assays give light when donor and acceptor beads are brought close together.
Test [2] addresses Receptor tyrosine-protein kinase erbB-2 (Homo sapiens) (UniProt P04626). The description is as above. Conditions: 18-24 h, at 10 µM, stronger effect = lower value.
Test [3] is described as follows: SK-BR-3 cell growth inhibitors, pilot screen, 24 h, human (AID 572;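 active = viability at or below 10% of carrier control in both of two separate runs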;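 note: compound exposure lasted between 18 and 24 h rather than exactly 24 h; 100% = carrier-treated control wells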). Conditions: SK-BR-3 viability, CellTiter-Glo luminescence, at 10 µM, stronger effect = lower value. (In general: Cellular ATP, detected with luciferase, serves as a proxy for viable cell number.)
The nature of test [4]: HUVEC growth inhibition – cell-based, human, primary screen (AID 575;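 active = viability at or below 30% in both replicate assays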;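 note: 100% = median of untreated cell wells with 0.1% DMSO on each plate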). Conditions: HUVEC proliferation, CellTiter-Glo luminescence, 72 h; at 10 µM; stronger effect = lower value. The method, boiled down:
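Timing: 72 h treatment at 37 °C; material: HUVEC primary cells; technique: CellTiter-Glo luminescence measuring cellular ATP; controls: vehicle and MePR control wells; measure: percent of median DMSO-control luminescence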

Test [5] in a line: growth inhibitors of H69AR lung tumor, primary screen, human, duplicate replicates (AID 580;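 active = viability at or under a set limit in both replicates, limit being median viability minus 3 SD, cut at about 48% in these data, passing the limit was not always enough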;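 note: 100% = mean luminescence of untreated wells and 0% = no signal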). Conditions: H69AR lung tumor cells viability, ATP luminescence, 72 h; at 10 µM; stronger effect = lower value.
A short description of test [6]: reversal of MRP1-mediated doxorubicin resistance, pilot screen, H69AR cells, doxorubicin co-treatment (AID 601;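 active = viability loss from added drug above about 55%, and viability with drug at most 40%, in both replicates, limit read from the data, passing the limit was not always enough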). Conditions: CellTiter-Glo, 72 h, at 10 µM; for differential viability (reversal): stronger effect = higher value.
Test [7] in a line: 384-well plate pilot, post-Golgi transport modulator project, inhibition of yeast transport mutant growth (AID 636; in the data active = inhibition above about 31%). Conditions: absorbance 615 nm, about 18 h, stronger effect = higher value.
Test [8] is described as follows: growth suppression of yeast trafficking mutant, preliminary HTS, modulators of trafficking downstream of Golgi apparatus project, 1536-format plate, OD 615 nm (AID 637). Conditions: yeast transport mutant growth, absorbance 615 nm, 18 h; stronger effect = higher value.
Where [9] appears, read: H69AR cells + 2 uM doxorubicin, measured here: viability with 2 uM doxorubicin, stronger effect = lower value.
Where [10] appears, read: H69AR cells, compound alone cytotoxicity.

Active and inactive are the calls of the source. Cut-off read from the data, not from the text of the source, unless noted: active = inhibition above about 30%; inactive = the rest.

Chain of Receptor tyrosine-protein kinase erbB-2 (Homo sapiens) (P04626 whole entry, looked up): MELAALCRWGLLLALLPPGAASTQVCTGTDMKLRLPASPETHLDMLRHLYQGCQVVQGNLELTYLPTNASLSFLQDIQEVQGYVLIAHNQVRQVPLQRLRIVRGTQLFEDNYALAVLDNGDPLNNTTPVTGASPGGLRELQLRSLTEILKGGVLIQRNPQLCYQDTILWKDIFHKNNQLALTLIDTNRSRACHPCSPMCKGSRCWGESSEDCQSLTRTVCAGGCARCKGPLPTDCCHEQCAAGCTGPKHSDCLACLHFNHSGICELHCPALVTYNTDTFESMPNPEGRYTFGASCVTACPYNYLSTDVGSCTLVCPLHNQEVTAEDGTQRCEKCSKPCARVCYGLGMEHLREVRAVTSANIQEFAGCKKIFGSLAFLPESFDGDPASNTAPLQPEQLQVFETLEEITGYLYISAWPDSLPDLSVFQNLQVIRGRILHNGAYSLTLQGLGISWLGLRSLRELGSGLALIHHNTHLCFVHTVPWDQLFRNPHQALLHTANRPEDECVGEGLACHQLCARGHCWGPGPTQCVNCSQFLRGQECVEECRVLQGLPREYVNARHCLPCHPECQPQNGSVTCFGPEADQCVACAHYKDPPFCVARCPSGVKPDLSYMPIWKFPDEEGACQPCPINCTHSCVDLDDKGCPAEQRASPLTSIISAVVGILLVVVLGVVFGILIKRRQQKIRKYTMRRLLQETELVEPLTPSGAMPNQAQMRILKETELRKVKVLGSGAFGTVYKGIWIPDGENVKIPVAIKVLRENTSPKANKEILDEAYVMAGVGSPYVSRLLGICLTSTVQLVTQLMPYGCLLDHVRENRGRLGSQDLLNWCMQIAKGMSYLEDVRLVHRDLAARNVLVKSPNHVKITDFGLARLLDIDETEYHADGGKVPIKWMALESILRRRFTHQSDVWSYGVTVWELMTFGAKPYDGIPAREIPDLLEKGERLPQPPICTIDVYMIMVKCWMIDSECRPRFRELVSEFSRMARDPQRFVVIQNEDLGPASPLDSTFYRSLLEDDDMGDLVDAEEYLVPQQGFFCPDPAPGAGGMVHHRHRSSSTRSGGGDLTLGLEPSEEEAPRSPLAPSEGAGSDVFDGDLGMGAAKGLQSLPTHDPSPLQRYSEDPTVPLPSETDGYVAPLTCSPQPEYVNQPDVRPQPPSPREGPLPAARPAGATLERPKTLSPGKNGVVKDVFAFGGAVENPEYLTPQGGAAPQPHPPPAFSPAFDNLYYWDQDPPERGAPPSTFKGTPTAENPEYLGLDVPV

With `COCCCNC(=O)c1ccc2c(c1)OCO2`, the viability (in general, a read-out of living cells in per cent, often relative to untreated cells) is 96.5% in test [1]; 96.5% (inactive) in test [3]; 89.9% (inactive) in test [4]; 89.8% (inactive) in test [5]; 91.3% in test [6] (setting [9]); 89.8% in test [6] (setting [10]). In addition, the Her2 level in test [2] is 93.5% (inactive). In addition, the differential viability (reversal) in test [6] (H69AR cells + 2 uM doxorubicin) was -1.48% (inactive). The inhibition (usually the relative decrease from the control value, in per cent) in test [7] was -2.76% (inactive); in test [8], 5.74% (inactive).
For `CCOC(=O)C1CCN(c2c(N3CCCC(C(=O)OCC)C3)c(=O)c2=O)CC1` (stereo not given), the viability in test [1] is 103%; in test [3], 103% (inactive); in test [4], 97.1% (inactive); in test [5] it was 96.9% (inactive); in test [6] (setting [9]), 100%; in test [6] (setting [10]), 96.9%. Moreover, in test [2], the Her2 level is 119% (inactive). For the same compound, the differential viability (reversal) in test [6] (H69AR cells + 2 uM doxorubicin) is -3.29% (inactive). For the same compound, the values for the inhibition in test [7] and in test [8] were 2.31% (inactive) and -2% (inactive), respectively.
In the case of `CCOC(=O)CSc1nnc([C@H](C)NC(=O)OC(C)(C)C)o1`, the viability was 104% in test [1]; 104% (inactive) in test [3]; 107% (inactive) in test [4]; 106% (inactive) in test [5]; 85.7% in test [6] (setting [9]); 106% in test [6] (setting [10]). For the same compound, the Her2 level in test [2] is 97% (inactive). For the same compound, in test [6] (H69AR cells + 2 uM doxorubicin), the differential viability (reversal) is 20.2% (inactive). In addition, the inhibition in test [7] was -5.58% (inactive); in test [8], -10.2% (inactive).
Regarding `Cc1ccc(C)c(N2CCN(C(=O)C3CCN(S(=O)(=O)c4c(C)noc4C)CC3)CC2)c1`, the viability is 104% in test [1]; 104% (inactive) in test [3]; 74.8% (inactive) in test [4]; 83.4% (inactive) in test [5]; 55.6% in test [6] (setting [9]); 83.4% in test [6] (setting [10]). Moreover, the Her2 level in test [2] was 72% (inactive). Further, the differential viability (reversal) in test [6] (H69AR cells + 2 uM doxorubicin) was 27.8% (inactive). In addition, the inhibition is -2.89% (inactive) in test [7] and -3.97% (inactive) in test [8].
As to `CC(C)Cc1nc(S(=O)(=O)c2ccc(Cl)cc2)c(N2CCOCC2)o1`, the viability is 128% in test [1]; 128% (inactive) in test [3]; 87.8% (inactive) in test [4]; 90.7% (inactive) in test [5]; 90.1% in test [6] (setting [9]); 90.7% in test [6] (setting [10]). Further, the Her2 level in test [2] was 94.5% (inactive). In addition, the differential viability (reversal) in test [6] (H69AR cells + 2 uM doxorubicin) was 0.63% (inactive). Also, the inhibition in test [7] is -5.06% (inactive); in test [8], 1.75% (inactive).
On to `COc1ccccc1C(=O)Nc1ccc(N2CCN(S(C)(=O)=O)CC2)cc1`, for which the viability in test [1] is 99.5%; in test [3], 99.5% (inactive); in test [4] it was 144% (inactive); in test [5], 97.2% (inactive); in test [6] (setting [9]), 84.5%; in test [6] (setting [10]) it was 97.2%. In test [2], the Her2 level is 106% (inactive). Further, the differential viability (reversal) in test [6] (H69AR cells + 2 uM doxorubicin) is 12.7% (inactive). The inhibition in test [7] was -1.89% (inactive); in test [8] it was -4% (inactive).
In the case of `Cc1cc(Nc2ccc(C(=O)O)cc2)n2nc(C)nc2n1`, the viability in test [1] is 101%; in test [3], 101% (inactive); in test [4] it was 90.5% (inactive); in test [5], 109% (inactive); in test [6] (setting [9]), 99.2%; in test [6] (setting [10]) it was 109%. The Her2 level in test [2] was 96.5% (inactive). Further, in test [6] (H69AR cells + 2 uM doxorubicin), the differential viability (reversal) is 9.93% (inactive). Further, the inhibition was -4.67% (inactive) in test [7] and 4.92% (inactive) in test [8].
For `C#CCN1C(=O)C(O)(CC(=O)c2cccc(OC)c2)c2ccccc21` (stereo not given), the viability in test [1] is 100%; in test [3] it was 100% (inactive); in test [4], 93.3% (inactive); in test [5], 21.7% (active); in test [6] (setting [9]) it was 38.3%; in test [6] (setting [10]), 21.7%. For the same compound, in test [2], the Her2 level is 84% (inactive). For the same compound, in test [6] (H69AR cells + 2 uM doxorubicin), the differential viability (reversal) is -16.6% (inactive). In addition, the inhibition in test [7] is -7.03% (inactive); in test [8] it was 1.67% (inactive).
`CCOc1ccc(NC(=O)CSc2nnnn2CC(=O)O)cc1`: the viability in test [1] was 104%; in test [3], 104% (inactive); in test [4] it was 96% (inactive); in test [5] it was 95.7% (inactive); in test [6] (setting [9]), 99.8%; in test [6] (setting [10]), 95.7%. The Her2 level in test [2] was 98% (inactive). Moreover, in test [6] (H69AR cells + 2 uM doxorubicin), the differential viability (reversal) was -4.13% (inactive). The values for the inhibition in test [7] and in test [8] were -3.16% (inactive) and -5.65% (inactive), respectively.
Regarding `COc1ccc(CNc2ccc(C(=O)O)cc2)cc1`, the viability is 102% in test [1]; 102% (inactive) in test [3]; 93% (inactive) in test [4]; 91.7% (inactive) in test [5]; 86.8% in test [6] (setting [9]); 91.7% in test [6] (setting [10]). The Her2 level in test [2] was 87% (inactive). For the same compound, the differential viability (reversal) in test [6] (H69AR cells + 2 uM doxorubicin) is 4.9% (inactive). In addition, the inhibition is -3.87% (inactive) in test [7] and 8.55% (inactive) in test [8].
Regarding `O=C(NCCCCNC(=O)c1cccnc1)c1cccnc1`, the viability is 95% in test [1]; 95% (inactive) in test [3]; 94.5% (inactive) in test [4]; 105% (inactive) in test [5]; 102% in test [6] (setting [9]); 105% in test [6] (setting [10]). In addition, the Her2 level in test [2] was 83% (inactive). Further, the differential viability (reversal) in test [6] (H69AR cells + 2 uM doxorubicin) was 3.5% (inactive). The inhibition in test [7] was -0.52% (inactive); in test [8], 34.9% (active).
Turning to `O=C(NCc1ccco1)c1cnn2c(C(F)(F)F)cc(-c3ccco3)nc12`, the viability is 86.5% in test [1]; 86.5% (inactive) in test [3]; 92.9% (inactive) in test [4]; 71.8% (inactive) in test [5]; 71.7% in test [6] (setting [9]); 71.8% in test [6] (setting [10]). Moreover, the Her2 level in test [2] is 74.5% (inactive). Moreover, the differential viability (reversal) in test [6] (H69AR cells + 2 uM doxorubicin) was 0.17% (inactive). Moreover, the inhibition in test [7] is -7.26% (inactive); in test [8], 1.9% (inactive).
Take `O=C(Nc1ccc2c(c1)OCO2)C1CCCN1C(=O)Nc1ccccc1F` (stereo not given): the viability in test [1] was 110%; in test [3], 110% (inactive); in test [4], 104% (inactive); in test [5] it was 96.2% (inactive); in test [6] (setting [9]), 87.9%; in test [6] (setting [10]), 96.2%. In test [2], the Her2 level was 90% (inactive). Besides, the differential viability (reversal) in test [6] (H69AR cells + 2 uM doxorubicin) is 8.28% (inactive). The values for the inhibition in test [7] and in test [8] were -2.89% (inactive) and -3.97% (inactive), respectively.
Consider `COc1ccc(OC)c(C2=Nn3c(nnc3C3CCCCC3)SC2)c1`, for which the viability in test [1] was 94%; in test [3], 94% (inactive); in test [4], 75.4% (inactive); in test [5], 78.1% (inactive); in test [6] (setting [9]), 78%; in test [6] (setting [10]), 78.1%. The Her2 level in test [2] is 104% (inactive). Further, in test [6] (H69AR cells + 2 uM doxorubicin), the differential viability (reversal) is 0.07% (inactive). In addition, the inhibition in test [7] is 5.92% (inactive); in test [8] it was 3.06% (inactive).

For the origin of these results see PubChem BioAssay.
